Experimental data from ChEMBL document CHEMBL1121917, “Structure--activity relationships in a broad-spectrum anthelmintic series. Acid chloride phenylhydrazones. 1. Aryl substitutions and chloride variations” (1981).

What was measured:
Canis familiaris [1] = species: Canis familiaris; assay: Percent reduction in Uncinaria eggs per gram, after oral treatment of 75 mg/dog dose of compound in a single treatment; type: functional, Canis lupus familiaris, Egg
Canis familiaris [2] = species: Canis familiaris; assay: Percent reduction in Toxascaris eggs per gram, after oral treatment of 75 mg/dog dose of compound in a single treatment; type: functional, Canis lupus familiaris, Egg
Summary of the method: (§1)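 Dogs naturally infected with Toxascaris leonina were experimentally infected with mixed Ancylostoma caninum and Uncinaria stenocephala larvae. Finely ground compound was given orally in gelatin capsules. Three egg count determinations were made before and three after treatment in each experiment.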

Mus musculus [3] = species: Mus musculus; assay: Percent clearance of Nematospiroides dubius from mouse after oral treatment of 0.45 mg/mouse/day; type: functional
Summary of the method: (§2)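 Mice naturally carrying Syphacia obvelata were experimentally infected with Nematospiroides dubius and Hymenolepis nana, then grouped after a 2-week prepatency. Finely ground compound was suspended in aqueous 0.10% carboxymethylcellulose, 0.04% polysorbate 80 and 0.0042% polyparaben, and 0.1 mL was given orally by cannula once daily for 4 days to five mice. Necropsy followed 2 days later, scoring presence or absence of each parasite. Control clearance was subtracted from the treated clearance.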

Mus musculus [4] = species: Mus musculus; assay: Percent clearance of Syphacaia obvelata from mouse after oral treatment of 0.45 mg/mouse/day; type: functional; summary of the method: as §2
Ovis aries [5] = assay: Percent reduction in Trichostrongylus eggs per gram, after treatment with 400 mg/kg dose of compound perorally in sheep; type: functional, Egg; conditions: route oral
Summary of the method: (§3)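 Naturally parasitized lambs, dosed orally either with a suspension by stomach tube or with finely ground compound in gelatin capsules by balling gun. Activity was scored by the clinical test method, meaning a significant fall in helminth egg counts after treatment.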

Ovis aries [6] = assay: Percent reduction in Trichuris eggs per gram, after treatment with 200 mg/kg dose of compound perorally in sheep; type: functional, Egg; conditions: dose 200 mg/kg; route oral; summary of the method: as §3
Ovis aries [7] = assay: Percent reduction in Trichuris eggs per gram, after treatment with 400 mg/kg dose of compound perorally in sheep; type: functional, Egg; conditions: route oral; summary of the method: as §3
Ovis aries [8] = assay: Percent reduction in Haemonchus eggs per gram, after treatment of 200 mg/kg dose of compound perorally in sheep; type: functional, Egg; conditions: route oral
Summary of the method: (§4)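 Naturally parasitized lambs received compound orally, either as the aqueous suspension by stomach tube or as finely ground powder in gelatin capsules by balling gun. Activity was judged by the clinical test method, as a significant decrease in posttreatment helminth egg counts.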

Ovis aries [9] = assay: Percent reduction in Strongyloides eggs per gram, after treatment with 400 mg/kg dose of compound perorally in sheep; type: functional, Egg; conditions: route oral; summary of the method: as §3
Ovis aries [10] = assay: Percent reduction in Ostertagia eggs per gram, after treatment with 400 mg/kg dose of compound perorally in sheep; type: functional, Egg; conditions: route oral; summary of the method: as §3
Ovis aries [11] = assay: Percent reduction in Trichostrongylus eggs per gram, after treatment of 200 mg/kg dose of compound perorally in sheep; type: functional, Egg; conditions: route oral
Summary of the method: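 Lambs naturally parasitized with helminths. Finely ground compound was given orally, either as an aqueous suspension by stomach tube or weighed into gelatin capsules given by balling gun. Activity was assessed by the clinical test method: the reduction in helminth egg counts after treatment.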

Ovis aries [12] = assay: Percent reduction in Oesophagostomum eggs per gram, after treatment of 200 mg/kg dose of compound perorally in sheep; type: functional, Egg; conditions: route oral
Summary of the method: (§5)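 Naturally parasitized lambs were dosed orally at the stated mg/kg. Dosing was either as a suspension of finely ground compound by stomach tube, or as ground compound weighed into gelatin capsules and given by balling gun. Activity was scored by the clinical test method: the decrease in posttreatment helminth eggs per gram.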

Ovis aries [13] = assay: Percent reduction in Ostertagia eggs per gram, after treatment of 200 mg/kg dose of compound perorally in sheep; type: functional, Egg; conditions: route oral; summary of the method: as §5
Ovis aries [14] = assay: Percent reduction in Strongyloides eggs per gram, after treatment with 200 mg/kg dose of compound perorally in sheep; type: functional, Egg; conditions: route oral; summary of the method: as §3
Ovis aries [15] = assay: Percent reduction in Haemonchus eggs per gram, after treatment with 400 mg/kg dose of compound perorally in sheep; type: functional, Egg; conditions: route oral; summary of the method: as §5
Canis familiaris [16] = species: Canis familiaris; assay: Percent reduction in Uncinaria eggs per gram, after treatment with 200 mg/dog dose of compound in a single treatment; type: functional, Canis lupus familiaris, Egg; summary of the method: as §1
Canis familiaris [17] = species: Canis familiaris; assay: Percent reduction in Ancylostoma eggs per gram, after oral treatment of 175 mg/dog dose of compound in a single treatment; type: functional, Canis lupus familiaris, Egg
Summary of the method: (§6)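 Dogs naturally infected with Toxascaris leonina were experimentally infected with mixed Ancylostoma caninum and Uncinaria stenocephala larvae. Finely ground compound was given orally in gelatin capsules. Fecal egg counts were taken three times before and three times after treatment, and activity was taken as the fall in egg counts.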

Canis familiaris [18] = species: Canis familiaris; assay: Percent reduction in Ancylostoma eggs per gram, after treatment with 200 mg/dog dose of compound in a single treatment; type: functional, Canis lupus familiaris, Egg; summary of the method: as §6
Canis familiaris [19] = species: Canis familiaris; assay: Percent reduction in Toxascaris eggs per gram, after treatment with 200 mg/dog dose of compound in a single treatment; type: functional, Canis lupus familiaris, Egg; summary of the method: as §1
Mus musculus [20] = species: Mus musculus; assay: Percent clearance of Nematospiroides dubius from mouse after oral treatment of 1.87 mg/mouse/day; type: functional; summary of the method: as §2
Mus musculus [21] = species: Mus musculus; assay: Percent clearance of Syphacaia obvelata from mouse after oral treatment of 1.87 mg/mouse/day; type: functional; summary of the method: as §2
Ovis aries [22] = assay: Percent reduction in Trichostrongylus eggs per gram, after treatment with 250 mg/kg dose of compound perorally in sheep; type: functional, Egg; conditions: route oral
Ovis aries [23] = assay: Percent reduction in Trichostrongylus eggs per gram, after treatment with 325 mg/kg dose of compound perorally in sheep; type: functional, Egg; conditions: route oral
Ovis aries [24] = assay: Percent reduction in Trichostrongylus eggs per gram, after treatment with 450 mg/kg dose of compound perorally in sheep; type: functional, Egg; conditions: route oral; summary of the method: as §3
Ovis aries [25] = assay: Percent reduction in Trichuris eggs per gram, after treatment with 325 mg/kg dose of compound perorally in sheep; type: functional, Egg; conditions: route oral
Ovis aries [26] = assay: Percent reduction in Strongyloides eggs per gram, after treatment with 450 mg/kg dose of compound perorally in sheep; type: functional, Egg; conditions: route oral; summary of the method: as §3
Ovis aries [27] = assay: Percent reduction in Haemonchus eggs per gram, after treatment with 250 mg/kg dose of compound perorally in sheep; type: functional, Egg; conditions: route oral; summary of the method: as §5
Ovis aries [28] = assay: Percent reduction in Haemonchus eggs per gram, after treatment with 325 mg/kg dose of compound perorally in sheep; type: functional, Egg; conditions: route oral; summary of the method: as §5
Ovis aries [29] = assay: Percent reduction in Nematodirus eggs per gram, after treatment with 250 mg/kg dose of compound perorally in sheep; type: functional, Egg; conditions: route oral; summary of the method: as §5
Ovis aries [30] = assay: Percent reduction in Nematodirus eggs per gram, after treatment with 450 mg/kg dose of compound perorally in sheep; type: functional, Egg; conditions: route oral; summary of the method: as §5
Ovis aries [31] = assay: Percent reduction in Strongyloides eggs per gram, after treatment with 250 mg/kg dose of compound perorally in sheep; type: functional, Egg; conditions: route oral; summary of the method: as §3
Ovis aries [32] = assay: Percent reduction in Haemonchus eggs per gram, after treatment with 450 mg/kg dose of compound perorally in sheep; type: functional, Egg; conditions: route oral; summary of the method: as §5
Ovis aries [33] = assay: Percent reduction in Moniezia eggs per gram, after treatment with 400 mg/kg dose of compound perorally in sheep; type: functional, Egg; conditions: route oral; summary of the method: as §5
Ovis aries [34] = assay: Percent reduction in Strongyloides eggs per gram, after treatment with 325 mg/kg dose of compound perorally in sheep; type: functional, Egg; conditions: route oral; summary of the method: as §3
Ovis aries [35] = assay: Percent reduction in Ostertagia eggs per gram, after treatment with 450 mg/kg dose of compound perorally in sheep; type: functional, Egg; conditions: route oral; summary of the method: as §3
Ovis aries [36] = assay: Percent reduction in Oesophagostomum eggs per gram, after treatment with 450 mg/kg dose of compound perorally in sheep; type: functional, Egg; conditions: route oral; summary of the method: as §5
Ovis aries [37] = assay: Percent reduction in Oesophagostomum eggs per gram, after treatment with 250 mg/kg dose of compound perorally in sheep; type: functional, Egg; conditions: route oral; summary of the method: as §5
Ovis aries [38] = assay: Percent reduction in Trichuris eggs per gram, after treatment with 250 mg/kg dose of compound perorally in sheep; type: functional, Egg; conditions: route oral; summary of the method: as §3
Ovis aries [39] = assay: Percent reduction in Ostertagia eggs per gram, after treatment with 325 mg/kg dose of compound perorally in sheep; type: functional, Egg; conditions: route oral; summary of the method: as §3
Ovis aries [40] = assay: Percent reduction in Cooperia eggs per gram, after treatment with 400 mg/kg dose of compound perorally in sheep; type: functional, Egg; conditions: route oral; summary of the method: as §4
Ovis aries [41] = assay: Percent reduction in Ostertagia eggs per gram, after treatment with 250 mg/kg dose of compound perorally in sheep; type: functional, Egg; conditions: route oral; summary of the method: as §3
Canis familiaris [42] = species: Canis familiaris; assay: Percent reduction in Uncinaria eggs per gram, after oral treatment of 175 mg/dog dose of compound in a single treatment; type: functional, Canis lupus familiaris, Egg
Ovis aries [43] = assay: Percent reduction in Trichuris eggs per gram, after treatment with 450 mg/kg dose of compound perorally in sheep; type: functional, Egg; conditions: route oral; summary of the method: as §3
Mus musculus [44] = species: Mus musculus; assay: Percent clearance of Nematospiroides dubius from mouse after oral treatment of 0.57 mg/mouse/day; type: functional; summary of the method: as §2
Mus musculus [45] = species: Mus musculus; assay: Percent clearance of Syphacaia obvelata from mouse after oral treatment of 0.57 mg/mouse/day; type: functional; summary of the method: as §2
Canis familiaris [46] = species: Canis familiaris; assay: Percent reduction in Uncinaria eggs per gram, after oral treatment of 100 mg/dog dose of compound in a single treatment; type: functional, Canis lupus familiaris, Egg; summary of the method: as §1
Canis familiaris [47] = species: Canis familiaris; assay: Percent reduction in Uncinaria eggs per gram, after oral treatment of 200 mg/dog dose of compound in a single treatment; type: functional, Canis lupus familiaris, Egg; summary of the method: as §1
Canis familiaris [48] = species: Canis familiaris; assay: Percent reduction in Toxascaris eggs per gram, after oral treatment of 100 mg/dog dose of compound in a single treatment; type: functional, Canis lupus familiaris, Egg; summary of the method: as §1
Canis familiaris [49] = species: Canis familiaris; assay: Percent reduction in Toxascaris eggs per gram, after oral treatment of 200 mg/dog dose of compound in a single treatment; type: functional, Canis lupus familiaris, Egg; summary of the method: as §1

Compound: Fc1c(F)c(F)c(/C(Cl)=N/Nc2ccccc2)c(F)c1F
- Reduction (Canis familiaris [1]): 100%
- Reduction (Canis familiaris [2]): 71.4%
- Parasite_Clearance (Mus musculus [3]): 0%
- Parasite_Clearance (Mus musculus [4]): 0%
- Reduction (Ovis aries [5]): 96%
- Reduction (Ovis aries [6]): 10%
- Reduction (Ovis aries [7]): 88%
- Reduction (Ovis aries [8]): 85%
- Reduction (Ovis aries [9]): 99%
- Reduction (Ovis aries [10]): 95%
- Reduction (Ovis aries [11]): 0%
- Reduction (Ovis aries [12]): 100%
- Reduction (Ovis aries [13]): 93%
- Reduction (Ovis aries [14]): 93%
- Reduction (Ovis aries [15]): 96%

Compound: Cl/C(=N\Nc1c(Cl)cc(Cl)cc1Cl)c1ccccc1
- Reduction (Canis familiaris [16]): 59%
- Reduction (Canis familiaris [17]): 31%
- Reduction (Canis familiaris [18]): 87%
- Reduction (Canis familiaris [19]): 67%
- Parasite_Clearance (Mus musculus [20]): 80%
- Parasite_Clearance (Mus musculus [21]): 20%
- Reduction (Ovis aries [22]): 98%
- Reduction (Ovis aries [23]): 33%
- Reduction (Ovis aries [5]): 77%
- Reduction (Ovis aries [24]): 100%
- Reduction (Ovis aries [25]): 0%
- Reduction (Ovis aries [7]): 14%
- Reduction (Ovis aries [26]): 100%
- Reduction (Ovis aries [27]): 98%
- Reduction (Ovis aries [28]): 99%
- Reduction (Ovis aries [29]): 82%
- Reduction (Ovis aries [30]): 63%
- Reduction (Ovis aries [31]): 95%
- Reduction (Ovis aries [32]): 94%
- Reduction (Ovis aries [33]): 100%
- Reduction (Ovis aries [34]): 79%
- Reduction (Ovis aries [10]): 100%
- Reduction (Ovis aries [35]): 100%
- Reduction (Ovis aries [36]): 0%
- Reduction (Ovis aries [37]): 95%
- Reduction (Ovis aries [38]): 63%
- Reduction (Ovis aries [39]): 98%
- Reduction (Ovis aries [40]): 100%
- Reduction (Ovis aries [41]): 100%
- Reduction (Canis familiaris [42]): 26%
- Reduction (Ovis aries [43]): 29%
- Reduction (Ovis aries [15]): 85%

Compound: Cl/C(=N\Nc1ccccc1)c1cc(Cl)cc(Cl)c1
- Parasite_Clearance (Mus musculus [44]): 0%
- Parasite_Clearance (Mus musculus [45]): 25%

Compound: Cl/C(=N\Nc1ccccc1)c1ccc(I)cc1
- Reduction (Canis familiaris [46]): 41%
- Reduction (Canis familiaris [47]): 63%
- Reduction (Canis familiaris [48]): 0%
- Reduction (Canis familiaris [49]): 100%
- Parasite_Clearance (Mus musculus [20]): 80%
- Parasite_Clearance (Mus musculus [21]): 100%
